# Assay outcomes: PubChem, Sanford-Burnham Center for Chemical Genomics
# A selection: hits, their analogues and other compounds. The true share with any hit is near 1.6%.
# FLuc act counter – FLuc activators, initial screening, artefact control for FLuc-dependent activation tests, biochemical, ATPlite luminescence; 200,000 tested, under 10 active; ATPlite luciferase biochemical, 10 min; 0 = ATP-free wells, 1 = DMSO control; activation factor at 10 µM; Luciferin 4-monooxygenase (Photinus pyralis), P08659;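 active = luciferase activation factor, scaled between plate controls, of at least 2 with compound at 10 µM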
# Target sequence (P08659 whole entry, looked up): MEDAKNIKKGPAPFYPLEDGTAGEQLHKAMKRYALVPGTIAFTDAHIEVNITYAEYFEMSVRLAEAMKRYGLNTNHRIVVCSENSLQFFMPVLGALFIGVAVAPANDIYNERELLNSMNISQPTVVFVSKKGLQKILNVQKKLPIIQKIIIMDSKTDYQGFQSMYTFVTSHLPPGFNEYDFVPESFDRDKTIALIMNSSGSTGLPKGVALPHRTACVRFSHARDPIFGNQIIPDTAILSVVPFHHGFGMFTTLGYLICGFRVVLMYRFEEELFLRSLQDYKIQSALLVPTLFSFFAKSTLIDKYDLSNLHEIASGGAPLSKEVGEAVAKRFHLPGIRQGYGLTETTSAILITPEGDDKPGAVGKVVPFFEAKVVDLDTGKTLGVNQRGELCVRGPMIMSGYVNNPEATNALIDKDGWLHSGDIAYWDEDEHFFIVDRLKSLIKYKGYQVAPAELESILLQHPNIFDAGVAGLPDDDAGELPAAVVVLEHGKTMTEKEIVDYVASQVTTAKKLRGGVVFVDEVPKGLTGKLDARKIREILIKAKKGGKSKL
#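 Material: luciferase plus luciferin reagent, cell-free. Medium: PBS buffer for ATP. Also added: ATP substrate, dispensed from a 10.24 µM working solution in PBS. Doses: test compounds dosed from 2 mM stocks in 100% DMSO. Incubation: 10 min post-reagent at room temperature. Technique: light output (luminescence). Read-out basis: luminescence gain marking luciferase activators.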
# C8 TRAIL sens – viability loss with TRAIL in NB7+C8 cells, primary screen, TRAIL sensitizer project, cell-based, ATPlite luminescence; inhibition (viability loss, TRAIL sensitization), % at 10 µM; 360,000 compounds, 1% hits;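 active = compounds causing at least 50% loss of cell viability in the single-dose screen, relative to plate controls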
# PPC-1+TRAIL kill – compounds killing PPC-1 cancer cells with TRAIL present, primary screen, TRAIL potentiator project, ATPLite luminescence, uHTS; PPC-1 cells + TRAIL, ATPLite viability luminescence; cell killing (% activity), % at 4 µM or 5 µM; 220,000 compounds, 0.41% hits; AID 1443, 2008;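 active = cell killing above 50% in the first pass at 4 µM, then a duplicate retest at 5 µM averaging 50% or more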;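 also: plate controls were cells with TRAIL plus DMSO for no effect and medium-only wells lacking cells for full effect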
# FLuc inh counter – firefly luciferase enzyme inhibitors, primary screen, artefact control for luciferase-based inhibitor screens, biochemical, luminescence, ATPLite; Luciferin 4-monooxygenase (Photinus pyralis), P08659; 10 min; inhibition, % at 10 µM; AID 1006, 2008; 200,000 compounds, 1.5% hits;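 active = inhibition above about 50% when tested at 10 µM, limit read from the data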
# Starred values were filed as active, the others as inactive; x = no result given.
SMILES,FLuc act counter,C8 TRAIL sens,PPC-1+TRAIL kill,FLuc inh counter
C[n+]1c(-c2ccccc2)cc2c(=Cc3ccccc3)c3ccccc3n21,x,81*,x,x
CC(C)NC(=S)N/N=C/c1sc(N2CCCCC2)nc1-c1cccs1,0.5,15,27,53*
CC(C)c1ccc(/C=C/c2ccc(=O)n(C)n2)cc1,0.2,62*,39,83*
O=C(COC(=O)c1cc(S(=O)(=O)N2CCOCC2)ccc1F)NCc1ccc2c(c1)OCO2,x,18,x,x
O=C(/C=C/Nc1ccc(Oc2ccccc2)cc1)c1ccco1,0.3,46,49,69*
O=C1C=CC(=O)c2c(O)c(N3CCN(CCO)CC3)c(Cl)c(O)c21,x,90*,x,x
COc1ccccc1NC(=O)c1ccc(Cl)c(S(=O)(=O)N2CCOCC2)c1,1,-4,-3,-5
OCC1OC(n2cnc3c(=S)nc[nH]c32)CC1O (configuration not stated),x,76*,x,x
CC(C)(C)NS(=O)(=O)c1ccc(OCC(=O)NCC2CCCO2)cc1 (configuration not stated),x,-14,x,x
COc1cccc2c1C(=O)c1c(O)c3c(c(O)c1C2=O)C[C@@](O)(C(=O)CO)C[C@@H]3O[C@H]1C[C@H](N)[C@@H](O)[C@H](C)O1,x,57*,x,x
OC(c1cc(C(F)(F)F)nc2c(Cl)cc(Cl)cc12)C1CCCCN1 (configuration not stated),x,3,17,x
O=C(CN(c1cccc(C(F)(F)F)c1)S(=O)(=O)c1ccc(Cl)c([N+](=O)[O-])c1)NCc1ccc(F)cc1,1,-8,63*,-2
O=C(COc1ccccc1Cl)Nc1nnc(S(=O)(=O)N2CCCCCC2)s1,x,-6,x,x
COc1ccc(CNC(=O)c2oc3ccc(S(=O)(=O)N4CCOCC4)cc3c2C)cc1,x,22,x,x
CCC(OC(=O)CN1C(=O)C(=O)c2ccccc21)C(=O)Nc1ccccc1OC (configuration not stated),x,1,x,x
O=C(Nc1ccc(N2CCOCC2)cc1)c1ccncc1,0.9,0,16,10
Nc1ccc(Nc2nc(-c3cccs3)cs2)cc1,0.1,-2,x,90*
CC1(Cc2ccc(OC(F)(F)F)cc2)C(=O)Nc2ccc(S(=O)(=O)NC3CCCCC3)cc21 (configuration not stated),x,64*,x,x
N#C/C(=C\c1ccc(N2CCOCC2)o1)c1nc2ccccc2[nH]1,0.2,57*,14,85*
CN(C)S(=O)(=O)c1ccc(Cl)c(C(=O)Nc2cccc3ncccc23)c1,x,-1,x,x
Cn1c(/N=C/c2cccs2)nc2ccccc21,0.3,2,31,74*
CCOc1ccc(/C=N/NC(=O)c2cc(-c3ccco3)nc3ccccc23)cc1,0.5,14,3,53*
Cc1ccc(CNc2nc3ccccc3n2C)cc1,x,58*,x,x
NC1=CC(=O)C(=O)c2ccccc21,x,92*,x,x
COc1ccc(-c2ccc(C(=O)NCc3cccs3)c3occc23)c(C)c1,x,-7,x,x
SMILES,FLuc act counter,C8 TRAIL sens,PPC-1+TRAIL kill,FLuc inh counter
Cc1cc(C)c(C)c(OCC(=O)O/N=C(\N)c2ccccn2)c1,1,2,30,-2
Nc1nn(-c2ccccc2)c(N)c1N=Nc1cccc(F)c1,x,11,11,x
Cc1cc(NC(=O)COC(=O)c2ccccc2Cl)no1,x,-16,x,x
CS(=O)(=O)c1ncc(Cl)c(C(=O)Nc2ccc(OC(F)F)cc2)n1,x,72*,x,x
CCOC(=O)c1cnc2c(-c3ccc(Cl)cc3)cnn2c1C,0.4,51*,x,57*
COc1ccccc1CNC(=O)COC(=O)CCN1C(=O)C2CC=CCC2C1=O (configuration not stated),x,-6,x,x
CN(C)c1ccc(-c2nnc(-c3cccs3)o2)cc1,0.3,46,43,72*
COc1cccc(C(=O)O)c1OS(=O)(=O)c1ccc(C)cc1,x,-8,x,x
O=c1cc(-c2ccc3c(c2)OCCO3)oc2ccc(Cl)cc12,0.5,48,14,50*
COc1ccc(-c2cnc(C(O)c3ccc(C(C)(C)C)cc3)[nH]2)cc1 (configuration not stated),x,-15,x,x
COc1ccc(Cc2c(C)nc(N)nc2Cl)cc1,1,-5,7,-3
Oc1ccc(/C=N/Nc2nn3cnnc3c3ccccc23)cc1,x,63*,34,x
CCN1CCN(Cc2ccc(NC(=O)c3ccc(C)c(NC(=O)C(=O)c4c[nH]c5ccccc45)c3)cc2C(F)(F)F)CC1,x,89*,-2,x
COc1cc(C(=O)OC(C)c2ccc(F)cc2)ccc1OCC(=O)N1CCOCC1 (configuration not stated),x,-11,x,x
Cc1nn(-c2ccccc2Cl)c(Cl)c1/C=N/Nc1cccc(C(=O)O)c1,0.1,78*,40,90*
Cc1ccc(Nc2nc(CSc3nnc(-c4ccc(F)cc4)n3C)cs2)cc1,0.2,35,33,84*
CCN(c1ccccc1)S(=O)(=O)c1ccc(NC(=O)c2nc(S(C)(=O)=O)ncc2Cl)cc1,x,91*,x,x
C(=N\Nc1nc2ccccc2[nH]1)/c1cccs1,0.3,5,27,68*
O=C(c1ccc(Cl)cc1)c1ccc(CN2C(=O)c3ccccc3C2=O)o1,1,6,3,-3
CCOCCCNC(=O)c1cc2c(s1)-c1ccccc1SC2,x,4,x,x
COc1cccc2c1C(=O)c1c(O)c3c(c(O)c1C2=O)CC(O)(C(=O)CO)CC3OC1CC(N(C)C)C(O)C(C)O1 (configuration not stated),x,49,x,x
CCC(C)c1ccc(NC(=O)c2cccs2)cc1 (configuration not stated),0.3,60*,25,75*
Cc1ccccc1/C=C1\CCCc2ccccc2C1=O,0.4,24,30,61*
COc1ccccc1NS(=O)(=O)c1ccc(C)c(C(=O)NCC2(N(C)C)CCCCC2)c1,x,-13,x,x
CC(=O)Nc1cnc(/C=C\CCCO)cn1,x,-1,x,x
SMILES,FLuc act counter,C8 TRAIL sens,PPC-1+TRAIL kill,FLuc inh counter
c1ccc(OCCn2c(-c3ccco3)nc3ccccc32)cc1,1,0,8,-3
Cc1ccc(N=Cc2c(C)[nH]n(-c3nc4ccccc4[nH]3)c2=O)cc1,0.2,89*,79*,79*
O=C1NC[C@@H](CCCCN2C[C@H](Cc3ccc(O)cc3)N(Cc3ccccc3)C(=O)C2=O)N(CCC2CCCCC2)C1=O,x,-1,x,x
N/C(=N\OC(=O)c1ccc(F)cc1)c1nonc1N,0.5,4,-7,49
COCCN(Cc1ccc(OC)cc1)c1c(C)nc2ccc(C(=O)Nc3ccc(NC(C)=O)cc3)cn12,x,4,x,x
CCc1c(C(=O)N/N=C/c2ccco2)nnn1-c1nonc1N,x,15,x,x
Cc1[nH]c(=O)sc1C(=O)NCc1ccc([N+](=O)[O-])cc1,x,-12,x,x
CN1CCN(NC(=O)c2ccc(Cl)c(S(=O)(=O)Nc3ccc(Cl)cc3)c2)CC1,x,-8,8,x
